Measurements published in ChEMBL document CHEMBL1806361, “Discovery of potent, selective, and orally bioavailable quinoline-based dipeptidyl peptidase IV inhibitors targeting Lys554” (Bioorg Med Chem, 2011).

Assays:
[1] = Metabolic stability in human liver microsomes at 1 uM after 60 mins by HPLC with UV detectors in presence of NADPH; assay type: ADME, Microsome; settings: read-out: Stability
Summary of the method: (§1)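 Hepatic microsomes (0.2 mg protein/mL final) and compound (1 µM final) were mixed on ice. Reaction started with NADPH, run 60 min at 37 °C, and stopped with ice-cold acetonitrile. Zero-time controls were quenched before compound addition.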

Canis familiaris [2] = test: Oral bioavailability in dog at 1 mg/kg by LC/MS/MS; assay type: ADME, organism-based, Canis lupus familiaris; settings: in vivo
Summary of the method: (§2)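 Compound given orally at 1.0 mg/kg and intravenously at 0.1 mg/kg to rats and dogs. Blood sampled after dosing and spun to plasma. Plasma deproteinized with acetonitrile containing internal standard, then centrifuged. Supernatant diluted in 0.01 M ammonium acetate and spun again before LC/MS/MS quantitation. Values are means and SD of three experiments.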

Rattus norvegicus [3] = test: Oral bioavailability in rat at 1 mg/kg by LC/MS/MS; assay type: ADME, organism-based; settings: in vivo; summary of the method: as §2
[4] = Volume of distribution at steady state in dog at 1 mg/kg, po and 0.1 mg/kg, iv by LC/MS/MS; assay type: ADME, organism-based, Canis lupus familiaris; settings: in vivo, read-out: Vdss; summary of the method: as §2
Rattus norvegicus [5] = test: AUC in rat at 1 mg/kg, po by LC/MS/MS; assay type: ADME, organism-based, Plasma; design: dose 1 mg/kg, route oral; settings: in vivo; summary of the method: as §2
Canis familiaris [6] = test: AUC in dog at 1 mg/kg, po by LC/MS/MS; assay type: ADME, organism-based, Canis lupus familiaris, Plasma; design: dose 1 mg/kg, route oral; settings: in vivo; summary of the method: as §2
[7] = Volume of distribution at steady state in rat at 1 mg/kg, po and 0.1 mg/kg, iv by LC/MS/MS; assay type: ADME, organism-based; settings: in vivo, read-out: Vdss; summary of the method: as §2
[8] = Metabolic stability in rat liver microsomes at 1 uM after 60 mins by HPLC with UV detectors in presence of NADPH; assay type: ADME, Microsome; settings: read-out: Stability; summary of the method: as §1
[9] = Metabolic stability in dog liver microsomes at 1 uM after 60 mins by HPLC with UV detectors in presence of NADPH; assay type: ADME, Canis lupus familiaris, Microsome; settings: read-out: Stability; summary of the method: as §1
[10] = Solubility of the compound in water at pH 6.8 by HPLC analysis; assay type: physicochemical

microsomal CLint at 1 µM [1]: 16 µL/min/mg | F (Canis familiaris [2]): 49.2% | F (Rattus norvegicus [3]): 8% | Vd [4]: 1.49 L/kg | AUC (Rattus norvegicus [5]): 28.5 ng·h/mL | AUC (Canis familiaris [6]): 1410 ng·h/mL | Vd [7]: 10.7 L/kg | microsomal CLint at 1 µM [8]: 96 µL/min/mg | microsomal CLint at 1 µM [9]: 2 µL/min/mg | solubility [10]: > 5000 µg/mL
SMILES: Cc1ccc(-c2c(CN)c(CC(C)C)nc3ccc(N4CC(=O)NCC4=O)cc23)cc1.Cl.Cl
